PMC7610487 (Nature chemical biology, 2020)

Test system: zebrafish embryos
Test: Effects of the fluorogens on zebrafish embryogenesis
Type: in vivo
How it was run: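 Wild-type AB zebrafish embryos were raised at 28°C and staged as hours postfertilization. Fluorogen exposure started at 50% epiboly, either as a 1 h pulse or continuously overnight to 24 hpf. At 48 hpf, embryos were examined by brightfield microscopy and scored into three classes: no defect, axis defects, or dead.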

[1] = 5 μM fluorogen during 1 hour at 50% epiboly
[2] = 5 μM fluorogen overnight from 50% epiboly to 24 hpf

Compound | effects on embryos scored at 48 hpf [1] | effects on embryos scored at 48 hpf [2]
COc1cc(C=C2SC(=S)NC2=O)cc(OC)c1O [HBR-3,5DOM, 4-hydroxy-3,5-dimethoxybenzylidene rhodanine] | No deleterious effects | No deleterious effects
Cc1cc(C=C2SC(=S)NC2=O)ccc1O [HMBR, 4-hydroxy-3-methylbenzylidene rhodanine] | No deleterious effects | No deleterious effects
